PubChem BioAssay AID720702 (The Scripps Research Institute Molecular Screening Center, 2013)
Several values for one entry are separate records, joined by “and”; a condition that tells them apart may be missing. Identical values can stand only once. The campaign covered roughly 370,000 compounds. About 1,200 (0.32%) were called active.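 Rule for the calls: active = inhibition above the mean of all tested compounds plus 3 SD, set per campaign (cut at about 25% in these data); inactive = the rest.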 The list comes from a sample in which actives are over-represented; it also holds similar structures and randomly drawn compounds.

What follows are compounds tested against Tyrosyl-DNA phosphodiesterase 2 (Homo sapiens) (UniProt O95551) (assay: blockers of TDP2 phosphodiesterase activity – biochemical, epi absorbance, recombinant enzyme, primary screen (AID 720702;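 note: 0% = DMSO with enzyme and 100% = buffer with substrate but no TDP2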)). Conditions: recombinant TDP2, T5PNP hydrolysis, p-nitrophenol absorbance 415 nm; at 12.8 µM; stronger effect = higher value.
In short: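 Material: recombinant human TDP2; quantity: TDP2 enzyme at 120 nM final; medium: Tris-HCl pH 7.5 with MgCl2; compound: single concentration, 12.8 µM nominal, with 1% DMSO; incubation: 2 h enzyme incubation at 37 °C; signal: epi absorbance; measure: percent inhibition; benchmarks: high control without enzyme, low control DMSO plus TDP2; repeats: singlicate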

Sequence of Tyrosyl-DNA phosphodiesterase 2 (Homo sapiens) (O95551 whole entry, looked up): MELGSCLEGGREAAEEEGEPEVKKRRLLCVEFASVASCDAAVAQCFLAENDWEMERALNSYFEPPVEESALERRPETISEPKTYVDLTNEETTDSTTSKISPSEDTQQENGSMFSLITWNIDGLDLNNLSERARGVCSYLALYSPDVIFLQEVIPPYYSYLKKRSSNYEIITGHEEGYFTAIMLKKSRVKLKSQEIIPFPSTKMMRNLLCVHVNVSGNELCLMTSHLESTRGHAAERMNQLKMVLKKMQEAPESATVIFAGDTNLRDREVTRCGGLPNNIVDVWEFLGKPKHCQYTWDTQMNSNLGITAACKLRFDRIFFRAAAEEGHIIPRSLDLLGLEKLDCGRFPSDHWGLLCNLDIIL

inhibition, active:
CCN1C(=O)c2cccc3c(N)ccc1c23 30.9%, Cn1nc(N)c2ncc(C(Cl)(Cl)Cl)nc21 33.9%, Cc1ccc(S(=O)(=O)N2CCC(C(=O)NCCC3=CCCCC3)CC2)cc1C 33.1%, CCc1ccccc1NC(=S)Nc1cc(OC)c(NC(=O)C(C)C)cc1OC 39.9%, COc1ccc2c(c1)C(C)=CC(C)(C)N2C(=O)Nc1ccccc1 41.9%, COC1=C(N2CCOCC2)C(=O)c2ccccc2C1=O 36.8%, CC(=O)N(C1=C(Cl)C(=O)c2ccccc2C1=O)c1ccc(C(=O)O)cc1 42.4%, C=CCn1c(N)c(C(=O)OCC(C)C)c2nc3ccccc3nc21 30.5%, O=C(NC1CCCCC1)N1CCc2[nH]c3ccccc3c2C1 56.5%, COc1cc(OC)cc(C(=O)OCC(=O)Nc2sccc2C(N)=O)c1 28.2%, NC1=CC(=O)C(=O)c2cccnc21 70.4%, O=S(=O)(Nc1ccc(O)c2ccccc12)c1ccc(OC(F)(F)F)cc1 46.3%, COc1ccccc1CN1CCN(C(c2ccccc2)c2ccccc2)CC1 25.9%, O=C(OCC(=O)N1CCN(c2ccccc2)CC1)c1ccc([N+](=O)[O-])s1 31.9%, CCN(CC)CCN1C(=O)C2C(C(=O)Nc3ccc(Br)cc3)C3C=CC2(O3)C1C(=O)NC1CCCCC1 (centres undefined) 27.5%, Nc1ccc2nn(-c3ccc(Cl)cc3)nc2c1 30.9%, CC1CCCC(NC(=O)c2cc(-c3ccncc3)nc3ccccc23)C1C (centres undefined) 68.1%, COc1ccc(S(=O)(=O)/N=C2\C=C(NS(=O)(=O)c3ccccc3)C(=O)c3ccccc32)cc1 36.1%, COc1ccccc1C1C(C#N)=C(N)Oc2c1c(-c1ccccc1)nn2-c1ccccc1 (centres undefined) 68.7%

inhibition, inactive:
O=C(NN1C(=O)C2C3C=CC(O3)C2C1=O)c1ccccc1 (centres undefined) -12.4%, Cc1nc2c(C(=O)NCc3cccs3)cnn2c(C)c1Cc1ccc(F)cc1 6.37%, COc1ccc(S[C@]2(C(=O)N(C)C)CC(=O)N(c3ccc(OC)cc3)[C@@H]2c2ccc(OC)cc2)cc1 -13.2%, CCOC(=O)C1=C(C(=O)OCC)C2N(Cc3ccc(C#N)cc3)c3ccccc3[C@@]23C[C@@H](C(=O)OC)N(S(=O)(=O)c2ccc(F)cc2)C3=N1 (some centres undefined) 3.59%, Nc1c(NCCc2ccccc2)c2ccccc2oc1=O -16.4%, O=C(Cn1ncc2c3ccccc3n(Cc3ccccc3)c2c1=O)NCCCN1CCOCC1 12.7%, COc1ccc(CCC(C)N2CCc3ccccc3C2)cc1 (centres undefined) -2.33%, COc1ccc2c(c1)C(=O)Nc1cc(Cl)ccc1N2 -17%, CCCCc1c(O)nc2n(c1=O)CCS2 7.5%, O=C(NC1CC1)c1ccc(-c2ccccc2)cc1 -8.19%, C=CCN=C1NC(c2ccccc2)C(C(=O)OC)=C(C)N1Cc1ccc(C(F)(F)F)cc1 (centres undefined) -7.84%, C=CCN(C)CC#Cc1ccccc1 -6.66%, COP(=O)(O)CNC(=O)OCc1ccccc1 -6.21%, C=CCn1c(P(C)(=O)O)nc2ccccc21 2.29% and 0.31%, CCn1c(=O)n2n(c1=O)[C@@]1(C=C3CCCC[C@H]32)N=C(NC(=O)c2ccccc2)N(Cc2ccccc2)[C@H]1Cc1ccccc1 4.32%, C=CCn1c(=S)sc2c(=O)[nH]c(C)nc21 0.69%, COc1cc(CCC(=O)OCC(=O)Nc2cccc(S(N)(=O)=O)c2)cc(OC)c1OC -0.17%, COc1ccc2c(c1)C(C)=CC(C)(C)N2C(=O)CNCc1ccc2c(c1)OCO2 4.77%, O=C(NC1CCCC1)C1CSCCS(=O)(=O)N1Cc1ccccc1 (centres undefined) 7.85%, COCCCNC(=O)c1ccc(CNS(=O)(=O)c2ccc(NC(C)=O)cc2)cc1 -0.2%, COc1ccc(-c2[nH][nH]c(=O)c2NC(=O)c2ccc([N+](=O)[O-])cc2)cc1 19.5%, COc1cccc(NC(=O)[C@H](Cc2c[nH]c3ccccc23)NC(=O)[C@@H]2Cc3ccccc3CN2)c1 -6.32%, CC(C)C(C#CC1CC1)N(Cc1ccc2c(c1)OCO2)C(N)=NC(=O)/C=C/c1cccc(C(F)(F)F)c1 (centres undefined) 4.77%, CCN(CC)CCCNC(=O)CCn1nc(-c2ccc(Cl)cc2)ccc1=O -8.35%, CCCCCCCCCCCCN1[C@@H](CC(C)=O)c2cc(F)cc(F)c2S1(=O)=O 2.78%, COc1ccc(-n2c(SCC(=O)Nc3ccc4c(c3)OCCO4)nnc2-c2ccc(Cl)cc2)cc1 -7.72%, CCN(CC)C(=O)[C@H]1C[C@H](CC(=O)NCC23CC4CC(CC(C4)C2)C3)C(=O)N2CCc3c([nH]c4cc(CCC(=O)N(C)C)ccc34)[C@]12C -4.89%, CCOc1ccc(C(CC(=O)O)NC(=O)C23CC4CC(CC(C4)C2)C3)cc1OC (centres undefined) 0.7%, Cc1ccccc1NC(=O)C(C)OC(=O)CCC(=O)N(CC(C)C)c1c(N)n(CC(C)C)c(=O)[nH]c1=O (centres undefined) -3.56%, Cc1ccc(S(=O)(=O)NNC(=S)NC(C)(C)C)cc1 0.38%, Clc1ccc(-n2c(COc3ccccc3)nnc2SCc2nc3ccccc3[nH]2)cc1 -3.9%, CC(C)(C)N(Cc1ccccc1)C(=O)COC(=O)CCc1c[nH]c2ccccc12 -14.4%, C=C(C)CNC(=O)c1ccc(OC2CCN(C(=O)COC)CC2)cc1 -0.83%, O=C(C1CCCN1S(=O)(=O)c1ccccc1)N1CCc2ccccc2C1 (centres undefined) -6.17%, CCN(CC)CCCN=C(N)N 1.59%, COc1ccc(C)cc1NC(=S)Nc1ccccc1SC 1.04%, CCOC(=O)[C@]12CCCCC/C=C\1N(Cc1ccc(OC)cc1)C(=O)[C@H]2CC(=O)NCCCN1CCCC1=O -4.43%, C=CCN(C(=O)[C@@H](CCCC)[C@@H](O)c1ccc(Cl)cc1)c1ccccc1 -12.4%, COc1ccc(/C=C2/C(=O)N(c3ccccc3)N=C2C)c(OC)c1 3.07%, COc1cc(NC(=S)NNC(=O)CC(C)C)c(OC)cc1Cl 8.52%, O=S(=O)(Cc1noc(-c2ccc(OC(F)(F)F)cc2)n1)c1ccc(F)cc1 1.13%, CCOC(=O)C1=C(C)OC(N)=C(C#N)C1c1cncc(-c2ccc(F)cc2)c1 (centres undefined) 2.25%, N#C/C(C(=S)Nc1ccccc1)=C1/NN=C(N2CCOCC2)N1c1ccccc1 10.7%, CC1(C)OC(=O)C(=CSc2ccc(C(C)(C)C)cc2)C(=O)O1 -0.61%, CC1=NN(C(=O)Cc2ccc(C)cc2)C(O)(c2cccnc2)C1 (centres undefined) -0.61%, COc1ccc(C(=O)C(C)OC(=O)c2cccc(S(=O)(=O)Nc3c(C)n(C)n(-c4ccccc4)c3=O)c2)cc1 (centres undefined) -13.4%, N[C@@H](Cc1ccccc1)C(=O)N1CCC[C@@H]1C(=O)N1CCC2CCN(S(=O)(=O)c3ccccc3)CC21 (some centres undefined) 2.14%, CCCc1c(C)nc2c(Br)cccc2c1Cl 3.31%, N#Cc1c(N2CCCCC2)nc(N)c2c(N)nc(SCC(=O)O)cc12 7.63%, CC1CCCCC1NC(=O)c1cc(=O)[nH]c2ccccc12 (centres undefined) 6.87%, O=[N+]([O-])c1ccc(NS(=O)(=O)c2ccccc2)c(Cl)c1 -17.4%, O=C(NCCCCO)C(F)(F)C(F)(F)C(F)(F)C(=O)NCCCCO -4.23%, COC(=O)C1CN(CCc2ccccc2)CCS(=O)(=O)N1Cc1cccc(Cl)c1 (centres undefined) 6.91%, O=C(OCc1ccccc1)N1CCC2CC1c1ccc(-c3ccc4c(c3)OCO4)cc12 (centres undefined) -3.35%, Cc1cc(S(=O)(=O)NC2CCCCC2)ccc1OCC(=O)NCc1cccnc1 -6.47%, CSc1ccccc1OCc1cc(C(=O)N(C)CCc2c(C)n[nH]c2C)no1 6.82%, CCOc1ccc(Oc2c(Cl)cnn(-c3ccc(C)cc3)c2=O)cc1 -6.6%, C=CCN1CN(S(=O)(=O)c2ccc(OC)cc2)c2nc3ccccc3nc21 -10.2%, O=C(NC1CCC1)c1ccc(C#CC2CC2)cn1 4.08%, COc1ccc(C(=O)NCc2ccc(Cl)cc2)cc1S(=O)(=O)N1CCCC1 -0.23%, O=C1c2ccccc2-c2ncnc3c(N4CCOCC4)cc(N4CCOCC4)c1c23 -13.8%, O=C(CN1CCN(c2cccc(Cl)c2)CC1)Nc1ccc(S(=O)(=O)N2CCOCC2)cc1 -4.18%, O=C(Cc1ccc(NC(=O)C2CCCN(C(=O)CCc3ccccc3)C2)cc1)Nc1ccc(C(=O)N2CCOCC2)cc1 (centres undefined) -19.6%, CCCn1c2ccccc2c2cnn(CC(=O)NCCCN3CCCCC3CC)c(=O)c21 (centres undefined) -29.8%, CCOC(=O)c1ccc(NC(=O)c2c(NCc3ccccc3)[nH]c(=O)[nH]c2=O)cc1 1.1%, Fc1ccc2nc(COCc3nc4ccc(F)cc4[nH]3)[nH]c2c1 -1.58%, CN(C)c1ccc(C(CC(=O)O)C(=O)O)cc1 (centres undefined) -4.74%, C=C(C)C#CC(Cc1ccccc1)N(CC1CC1)/C(N)=N/C(=O)OCc1ccccc1 (centres undefined) 4.08%, CCCOc1ccc(Oc2c(Cl)cnn(Cc3cccc4ccccc34)c2=O)cc1 -7.56%, CCCCN(C)C(=O)c1ccc2c(c1)N(CC)C(=O)c1ccccc1S2(=O)=O 7.54%
